# The source made the active and inactive calls. The rule behind the calls is not given here.
# What was measured:
# NCI-H1975 [1] = assay: Antiproliferative activity against human NCI-H1975 cells using 10% 2-HPbetaCD compound formulation after 72 hrs by MTT assay; type: functional, cell-based; conditions: NCI-H1975, 72 h
# In short: (§1)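 MTT anti-proliferation on NSCLC lines. Compounds dissolved in DMSO, diluted with water to 1% DMSO, then into growth medium (max 0.032% DMSO on cells); or dissolved in 10% (w/v) 2-HPβCD in water, then diluted (max 0.008% w/w 2-HPβCD in wells; vehicle controls at 0.008%). IC50 = concentration giving 50% loss of viability versus control cells. Cisplatin dissolved in water with stirring.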
# A549 [2] = assay: Antiproliferative activity against human A549 cells using 10% 2-HPbetaCD compound formulation after 72 hrs by MTT assay; type: functional, cell-based; conditions: A549, 72 h; in short: as §1
# HCC827 [3] = assay: Antiproliferative activity against human HCC827 cells using 1% DMSO/water compound formulation after 72 hrs by MTT assay; type: functional, cell-based; conditions: HCC827, 72 h; in short: as §1
# HCC827 [4] = assay: Antiproliferative activity against human HCC827 cells using 10% 2-HPbetaCD compound formulation after 72 hrs by MTT assay; type: functional, cell-based; conditions: HCC827, 72 h; in short: as §1
# NCI-H1975 [5] = assay: Potency index, ratio of compound cisplatin IC50 to compound IC50 for human NCI-H1975 cells using 10% 2-HPbetaCD compound formulation; type: functional
# [6] = Solubility of the compound in 10% 2-HPbetaCD/water solution; type: physicochemical; conditions: buffer
# A549 [7] = assay: Growth inhibition of human A549 cells assessed as cell growth at 10 uM after 24 hrs by SRB assay relative to control; type: functional; conditions: A549, 24 h, read-out: Activity
# In short: (§2)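 NCI DTP one-dose screen: cells plated at density set by doubling rate, incubated overnight, then exposed to compound at 10 μM for 24 hours. Growth percentage from protein density at end versus start of experiment, relative to initial cell number.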
# EKVX = assay: Growth inhibition of human EKVX cells assessed as cell growth at 10 uM after 24 hrs by SRB assay relative to control; type: functional; conditions: read-out: Activity; in short: as §2
# NCI-H226 = assay: Growth inhibition of human NCI-H226 cells assessed as cell growth at 10 uM after 24 hrs by SRB assay relative to control; type: functional; conditions: NCI-H226, 24 h, read-out: Activity; in short: as §2
# NCI-H23 [8] = assay: Growth inhibition of human NCI-H23 cells assessed as cell growth at 10 uM after 24 hrs by SRB assay relative to control; type: functional; conditions: NCI-H23, 24 h, read-out: Activity; in short: as §2
# HOP-92 = assay: Growth inhibition of human HOP92 cells after 24 hrs by SRB assay; type: functional; conditions: HOP-92, 24 h
# NCI-H23 [9] = assay: Growth inhibition of human NCI-H23 cells after 24 hrs by SRB assay; type: functional; conditions: NCI-H23, 24 h
# NCI-H322M = assay: Growth inhibition of human NCI-H322M cells after 24 hrs by SRB assay; type: functional
# NCI-H460 [10] = assay: Growth inhibition of human NCI-H460 cells after 24 hrs by SRB assay; type: functional; conditions: NCI-H460, 24 h
# Bos taurus = species on record: Bos taurus; assay: Inhibition of ethidium bromide binding to calf thymus DNA assessed as at 13.3 uM using 10% 2HPbetaCD/water compound formulation by spectrofluorometric method
# NCI-H460 [11] = assay: Disruption of mitochondrial membrane potential in human NCI-H460 cells at 40 uM up to 1 hr […] by JC1/DAPI staining based confocal microscopic method; type: functional, cell-based
# NCI-H460 [12] = assay: Disruption of mitochondrial membrane potential in human NCI-H460 cells at 20 uM up to 30 mins using […] by JC1/DAPI staining based confocal microscopic method; type: functional, cell-based
# Mus musculus = assay: Acute toxicity in C57BL/6 mouse assessed as weight loss at 20 mg/kg, ip administered as 20% 2HPbetaCD formulation; type: organism-based; conditions: in vivo
# In short: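 Female/male not stated; C57BL/6 mice received 20 mg/kg IP on day zero in 100 μL of 20% (w/v) 2-HPβCD, then a second 15 mg/kg IP dose on day fourteen. Vehicle controls got 100 μL of 20% 2-HPβCD IP on days 0, 7, 14, 21, 25 and 29. Body weight and behaviour were monitored throughout, with survival plotted Kaplan-Meier.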
# [13] = read-out: LC50 (the source's name)
compound,measurement,setting,value
CCc1n(Cc2ccc3ccccc3c2)cc[n+]1Cc1ccc2ccccc2c1.[Br-],IC50,NCI-H1975 [1],560 nM
same,IC50,A549 [2],2340 nM
same,IC50,HCC827 [3],1150 nM
same,IC50,HCC827 [4],970 nM
same,Ratio IC50,NCI-H1975 [5],17
same,solubility,[6],> 4400 µg/mL
same,growth at 10 µM,A549 [7],28.5%
same,growth at 10 µM,EKVX,11.9%
same,growth at 10 µM,NCI-H226,6.75%
same,growth at 10 µM,NCI-H23 [8],-14.6%
same,GI50,HOP-92,338 nM
same,TGI,HOP-92,1770 nM
same,CC50,HOP-92; [13],1770 nM
same,GI50,NCI-H23 [9],396 nM
same,TGI,NCI-H23 [9],2020 nM
same,CC50,NCI-H23 [9]; [13],2020 nM
same,GI50,NCI-H322M,2120 nM
same,LC50 (lethal concentration 50%),NCI-H322M,6710 nM
same,TGI,NCI-H322M,6710 nM
same,GI50,NCI-H460 [10],724 nM
same,TGI,NCI-H460 [10],2150 nM
same,CC50,NCI-H460 [10]; [13],2150 nM
same,inhibition,Bos taurus,inactive
same,Activity,NCI-H460 [11],Active
same,Activity,NCI-H460 [12],Active
same,Activity,Mus musculus,Toxic

# Source: ChEMBL document CHEMBL4002637, “Synthesis, characterization, in vitro SAR and in vivo evaluation of N,N'bisnaphthylmethyl 2-alkyl substituted imidazolium salts against NSCLC” (Bioorg Med Chem Lett, 2017)
